Assay results from ChEMBL document CHEMBL1833940, “Discovery of 3-(2,6-dichloro-3,5-dimethoxy-phenyl)-1-{6-[4-(4-ethyl-piperazin-1-yl)-phenylamino]-pyrimidin-4-yl}-1-methyl-urea (NVP-BGJ398), a potent and selective inhibitor of the fibroblast growth factor receptor family of receptor tyrosine kinase” (J Med Chem, 2011).
Calls of active or inactive are those of the source. No cut-off for these calls is given here.

Columns and labels:
BaF3 = test: Antiproliferative activity against mouse BAF3 cell line transformed with TEL-FGFR3 construct after 48 hrs by luciferase bioluminescent assay; type: functional, cell-based; conditions: BaF3, 48 h
Method in brief: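 IL-3-independent BaF3 or BaF3 Tel-TK cells were grown in RPMI-1640 with 10% FBS and seeded at 4250 cells/well in 384-well plates. Compound serially diluted in DMSO was pin-transferred, followed by 48 h at 37 °C, 5% CO2. Viability was read by Bright-Glo luciferase luminescence.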

[1] = molecular target: Tyrosine-protein kinase HCK (Homo sapiens, UniProt P08631); test: Inhibition of recombinant HCK
Method in brief: (§1)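 Purified recombinant kinases under optimized conditions with peptide substrates. ATP was set at each kinase's Km. Phosphorylation was read by microfluidic mobility-shift separation of substrate and product; IC50 determined.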

Rattus norvegicus [2] = test: Inhibition of FGFR autophosphorylation in RT112 tumor bearing nude rowett rat assessed as decrease in pFRS2 concentration at 4.25 mg/kg, po administered as a single dose by Western blot analysis; type: functional, organism-based; design: dose 4.25 mg/kg
Method in brief: (§2)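 RT112 tumor-bearing nude Rowett rats (n = 4) received a single oral dose of monophosphate salt at 4.25 or 8.51 mg/kg free base. Tumors were collected at time points up to 24 h and lysed in Tris/Triton buffer with vanadate and protease inhibitors. Western blots were run for pFRS2(Tyr196) and pMAPK, with total FRS2, total MAPK or β-tubulin as loading controls.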

Rattus norvegicus [3] = test: Inhibition of FGFR autophosphorylation in RT112 tumor bearing nude rowett rat assessed as decrease in pFRS2 concentration at 4.25 to 8.51 mg/kg, po administered as a single dose after 24 hrs by Western blot analysis; type: functional, organism-based; method in brief: as §2
[4] = molecular target: Tyrosine-protein kinase Lyn (Homo sapiens, UniProt P07948); test: Inhibition of recombinant LYN kinase
Method in brief: (§3)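 Purified recombinant kinases under optimized conditions, with peptide substrates and ATP at each kinase's Km. Phosphorylation was read out by microfluidic mobility shift, and IC50 values were obtained.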

[5] = Cmax in Wistar rat at 10 mg/kg, po by LC-MS/MS analysis; type: ADME, organism-based; design: dose 10 mg/kg, route oral; conditions: in vivo
Method in brief: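 Female Wistar rats received either an iv femoral-vein dose of 5 mg/kg in NMP/PEG200 (1:9) or an oral dose of monophosphate salt at 10 mg/kg (free base) in acetate buffer pH 4.6/PEG300. Plasma was sampled by sublingual bleeding at 0.083–24 h (n = 4 staggered, or n = 3–4 serial). Plasma levels were measured by LC-MS/MS (LOQ 10 ng/mL).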

[6] = Antiproliferative activity against human JMSU1 cells overexpressing wild type FGFR3 after 72 hrs; type: functional, cell-based; conditions: JMSU-1, 72 h
Method in brief: (§4)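 Bladder cancer lines from ATCC or DSMZ were seeded in 96-well plates (RT4, RT112 at 8500 cells/well; others at 5000 cells/well) in growth medium. Compound dilutions or DMSO were added 24 h later and incubated 72 h. Cells were fixed with glutaraldehyde, stained with 0.05% methylene blue and eluted with 3% HCl, then OD650 nm was read.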

[7] = molecular target: Phosphatidylinositol 4,5-bisphosphate 3-kinase catalytic subunit delta isoform (Homo sapiens, UniProt O00329); test: Inhibition of recombinant PI3Kdelta by luminescent kinase assay
[8] = molecular target: Phosphatidylinositol 4,5-bisphosphate 3-kinase catalytic subunit alpha isoform (Homo sapiens, UniProt P42336); test: Inhibition of recombinant PI3Kalpha
[9] = Oral bioavailability in Wistar rat at 10 mg/kg; type: ADME, organism-based; conditions: in vivo
Method in brief: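 Female Wistar rats received 5 mg/kg iv into the femoral vein in NMP/PEG200 (1:9), or the monophosphate salt orally at 10 mg/kg (free base) in acetate buffer pH 4.6/PEG300. Serial sublingual plasma samples were taken from 0.083 to 24 h.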

[10] = molecular target: MAP kinase-interacting serine/threonine-protein kinase 2 (Homo sapiens, UniProt Q9HBH9); test: Inhibition of recombinant MNK2; method in brief: as §3
Aurora kinase A = Aurora kinase A (Homo sapiens, UniProt O14965); test: Inhibition of recombinant Aurora A; method in brief: as §3
[11] = molecular target: Serine/threonine-protein kinase PAK 2 (Homo sapiens, UniProt Q13177); test: Inhibition of recombinant PAK2; method in brief: as §1
Tumour = test: Cmax in tumor of RT112/luc1 cells implanted athymic nude mouse at 20 mg/kg, po by LC/MS/MS analysis; type: ADME, organism-based, Neoplasm; design: dose 20 mg/kg, route oral; conditions: in vivo
Method in brief: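 Female athymic nude mice carried subcutaneous RT112/luc1 tumors (5×10^6 cells, 50% Matrigel; about 300–400 mm3). Dosing was either 5 mg/kg iv by tail vein in NMP/PEG200 (1:9) or 20 mg/kg oral suspension in PEG300/D5W (2:1). Groups of mice (n = 4) were sacrificed at 0.083–24 h. Plasma and tumor levels were measured by LC-MS/MS (LOQ 5 ng/mL, 10 ng/g).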

VM-CUB-1 = test: Antiproliferative activity against human VMCUB1 cells after 72 hrs; type: functional, cell-based; conditions: VM-CUB-1, 72 h; method in brief: as §4
Focal adhesion kinase 1 = Focal adhesion kinase 1 (Homo sapiens, UniProt Q05397); test: Inhibition of recombinant FAK; method in brief: as §1
[12] = Tmax in plasma of RT112/luc1 cells implanted athymic nude mouse at 20 mg/kg, po by LC/MS/MS analysis; type: ADME, organism-based; design: dose 20 mg/kg, route oral
Method in brief: (§5)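 Female athymic nude mice carrying subcutaneous RT112/luc1 tumors (ca. 300–400 mm3). Dosing was 5 mg/kg iv by tail vein in NMP/PEG200 (1:9) or 20 mg/kg by oral gavage as a suspension in PEG300/D5W (2:1). Groups (n = 4) were sacrificed from 0.083 to 24 h. Plasma and tumor were measured by LC-MS/MS (LOQ 5 ng/mL, 10 ng/g). Noncompartmental analysis used the linear trapezoidal AUC; F was calculated from dose-normalized AUC.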

[13] = molecular target: Tyrosine-protein kinase SYK (Homo sapiens, UniProt P43405); test: Inhibition of recombinant SYK; method in brief: as §3
Mus musculus = test: Toxicity in athymic nude mouse xenografted with human RT112 cells/luc1 assessed as increase in body weight at 30 mg/kg, po administered for 12 days; conditions: in vivo, 288 h
Cytochrome P450 2C9 = Cytochrome P450 2C9 (Homo sapiens, UniProt P11712); test: Inhibition of CYP2C9 using MFC as substrate; type: ADME
Method in brief: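 Human CYP450 inhibition was measured with isoform-specific fluorogenic probe substrates: CEC for 1A2 and 2C19, MFC for 2C9, AMMC for 2D6. Incubation was at 37 °C with an NADPH-regenerating system in 384-well format. Metabolite was quantified by fluorescence, and IC50 was obtained by curve fitting.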

RT-112 = test: Antitumor activity against human RT112 cells xenografted in nude Rowett rat assessed as tumour regression at 10 mg/kg, po qd administered for 20 days; type: functional
Method in brief: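 Female nude Rowett rats aged 6–9 weeks were given 1×10^6 RT112 cells subcutaneously in HBSS/50% Matrigel. Treatment began at about 100 mm3 mean tumor volume (n = 8): monophosphate salt in acetate buffer pH 4.6/PEG300 (1:1) by gavage, 5 mL/kg, at 5, 10, 15 mg/kg/qd free base for 20 days. Tumors were measured by caliper (L×W×H×π/6). Readouts were T/C and % regression from start volume.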

[14] = Volume of distribution at steady state in RT112/luc1 cells implanted athymic nude mouse at 5 mg/kg, iv by LC/MS/MS; type: ADME, organism-based; design: dose 5 mg/kg, route intravenous; conditions: in vivo, read-out: Vdss; method in brief: as §5

Chain of Tyrosine-protein kinase HCK (P08631 whole entry): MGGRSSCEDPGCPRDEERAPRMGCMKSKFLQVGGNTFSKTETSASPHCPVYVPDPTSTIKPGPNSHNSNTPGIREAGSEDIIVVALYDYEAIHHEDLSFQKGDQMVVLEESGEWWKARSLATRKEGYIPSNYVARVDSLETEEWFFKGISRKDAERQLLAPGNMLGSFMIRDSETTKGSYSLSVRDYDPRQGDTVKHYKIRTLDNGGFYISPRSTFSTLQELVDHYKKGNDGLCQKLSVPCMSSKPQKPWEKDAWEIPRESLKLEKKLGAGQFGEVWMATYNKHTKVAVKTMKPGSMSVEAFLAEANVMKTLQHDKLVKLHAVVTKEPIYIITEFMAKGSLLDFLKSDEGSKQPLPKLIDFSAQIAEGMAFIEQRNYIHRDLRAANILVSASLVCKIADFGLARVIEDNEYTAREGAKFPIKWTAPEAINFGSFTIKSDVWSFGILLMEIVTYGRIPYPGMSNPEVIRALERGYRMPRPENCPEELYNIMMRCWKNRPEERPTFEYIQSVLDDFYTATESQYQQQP
Chain of Tyrosine-protein kinase Lyn (P07948 whole entry): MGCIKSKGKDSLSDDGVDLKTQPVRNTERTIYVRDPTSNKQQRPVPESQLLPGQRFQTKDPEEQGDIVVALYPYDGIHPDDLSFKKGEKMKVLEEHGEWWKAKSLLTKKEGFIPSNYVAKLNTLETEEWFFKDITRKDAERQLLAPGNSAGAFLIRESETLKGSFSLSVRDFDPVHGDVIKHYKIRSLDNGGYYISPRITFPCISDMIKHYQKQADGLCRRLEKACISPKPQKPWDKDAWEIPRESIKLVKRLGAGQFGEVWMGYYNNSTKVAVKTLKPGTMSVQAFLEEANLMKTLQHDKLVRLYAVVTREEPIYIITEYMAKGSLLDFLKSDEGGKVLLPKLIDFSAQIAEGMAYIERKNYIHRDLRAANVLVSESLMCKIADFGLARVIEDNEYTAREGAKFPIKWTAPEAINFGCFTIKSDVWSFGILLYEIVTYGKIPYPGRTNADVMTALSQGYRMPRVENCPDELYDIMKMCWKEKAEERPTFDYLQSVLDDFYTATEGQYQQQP
Chain of MAP kinase-interacting serine/threonine-protein kinase 2 (Q9HBH9 whole entry): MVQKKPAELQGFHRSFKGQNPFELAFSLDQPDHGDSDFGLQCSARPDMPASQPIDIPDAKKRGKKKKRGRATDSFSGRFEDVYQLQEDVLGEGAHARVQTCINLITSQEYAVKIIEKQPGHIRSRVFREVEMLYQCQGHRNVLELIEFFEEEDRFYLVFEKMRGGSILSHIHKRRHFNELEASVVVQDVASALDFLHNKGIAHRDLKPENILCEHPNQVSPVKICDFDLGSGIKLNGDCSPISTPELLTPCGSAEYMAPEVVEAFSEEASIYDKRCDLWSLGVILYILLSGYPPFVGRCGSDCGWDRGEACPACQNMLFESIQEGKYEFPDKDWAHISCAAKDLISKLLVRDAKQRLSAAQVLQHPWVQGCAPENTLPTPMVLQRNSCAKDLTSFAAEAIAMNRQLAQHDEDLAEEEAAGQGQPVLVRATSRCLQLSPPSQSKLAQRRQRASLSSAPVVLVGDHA
Chain of Aurora kinase A (O14965 whole entry): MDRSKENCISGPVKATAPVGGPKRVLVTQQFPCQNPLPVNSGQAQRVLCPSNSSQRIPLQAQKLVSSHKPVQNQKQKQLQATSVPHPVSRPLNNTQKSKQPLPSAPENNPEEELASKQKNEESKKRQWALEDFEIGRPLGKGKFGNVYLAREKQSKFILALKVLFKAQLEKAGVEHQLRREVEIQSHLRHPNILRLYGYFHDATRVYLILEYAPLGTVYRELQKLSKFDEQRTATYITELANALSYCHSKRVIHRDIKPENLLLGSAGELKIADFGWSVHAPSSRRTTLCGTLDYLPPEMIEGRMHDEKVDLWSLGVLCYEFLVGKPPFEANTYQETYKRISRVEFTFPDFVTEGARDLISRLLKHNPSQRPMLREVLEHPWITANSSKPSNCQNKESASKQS
Chain of Phosphatidylinositol 4,5-bisphosphate 3-kinase catalytic subunit alpha isoform (P42336 whole entry, canonical isoform): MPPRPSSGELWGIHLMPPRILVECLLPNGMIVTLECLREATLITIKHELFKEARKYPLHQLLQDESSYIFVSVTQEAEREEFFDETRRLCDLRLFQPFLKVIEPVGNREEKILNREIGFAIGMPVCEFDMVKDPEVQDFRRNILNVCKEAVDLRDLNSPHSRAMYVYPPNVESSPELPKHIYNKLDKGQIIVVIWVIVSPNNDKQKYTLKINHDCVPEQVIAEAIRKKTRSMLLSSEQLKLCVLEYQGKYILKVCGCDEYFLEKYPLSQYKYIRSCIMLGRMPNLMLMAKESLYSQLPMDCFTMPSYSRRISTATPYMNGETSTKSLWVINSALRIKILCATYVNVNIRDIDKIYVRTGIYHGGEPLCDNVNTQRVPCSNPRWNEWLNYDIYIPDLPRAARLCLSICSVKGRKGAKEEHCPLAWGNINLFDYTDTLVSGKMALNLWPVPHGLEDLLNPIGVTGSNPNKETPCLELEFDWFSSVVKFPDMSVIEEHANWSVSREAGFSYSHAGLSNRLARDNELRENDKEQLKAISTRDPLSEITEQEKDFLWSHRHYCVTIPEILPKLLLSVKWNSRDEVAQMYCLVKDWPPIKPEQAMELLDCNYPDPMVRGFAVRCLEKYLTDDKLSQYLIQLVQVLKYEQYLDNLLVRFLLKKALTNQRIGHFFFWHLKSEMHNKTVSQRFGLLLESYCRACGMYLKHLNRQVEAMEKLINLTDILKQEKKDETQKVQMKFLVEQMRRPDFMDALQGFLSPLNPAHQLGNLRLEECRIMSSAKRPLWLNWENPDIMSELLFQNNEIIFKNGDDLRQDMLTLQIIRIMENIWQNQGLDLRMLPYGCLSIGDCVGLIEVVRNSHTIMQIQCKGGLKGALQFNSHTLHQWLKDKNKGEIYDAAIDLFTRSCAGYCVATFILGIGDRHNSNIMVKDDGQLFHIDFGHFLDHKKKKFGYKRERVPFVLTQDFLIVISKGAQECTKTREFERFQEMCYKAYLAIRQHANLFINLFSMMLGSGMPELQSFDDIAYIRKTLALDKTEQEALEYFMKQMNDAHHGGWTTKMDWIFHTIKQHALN
Chain of Focal adhesion kinase 1 (Q05397 whole entry): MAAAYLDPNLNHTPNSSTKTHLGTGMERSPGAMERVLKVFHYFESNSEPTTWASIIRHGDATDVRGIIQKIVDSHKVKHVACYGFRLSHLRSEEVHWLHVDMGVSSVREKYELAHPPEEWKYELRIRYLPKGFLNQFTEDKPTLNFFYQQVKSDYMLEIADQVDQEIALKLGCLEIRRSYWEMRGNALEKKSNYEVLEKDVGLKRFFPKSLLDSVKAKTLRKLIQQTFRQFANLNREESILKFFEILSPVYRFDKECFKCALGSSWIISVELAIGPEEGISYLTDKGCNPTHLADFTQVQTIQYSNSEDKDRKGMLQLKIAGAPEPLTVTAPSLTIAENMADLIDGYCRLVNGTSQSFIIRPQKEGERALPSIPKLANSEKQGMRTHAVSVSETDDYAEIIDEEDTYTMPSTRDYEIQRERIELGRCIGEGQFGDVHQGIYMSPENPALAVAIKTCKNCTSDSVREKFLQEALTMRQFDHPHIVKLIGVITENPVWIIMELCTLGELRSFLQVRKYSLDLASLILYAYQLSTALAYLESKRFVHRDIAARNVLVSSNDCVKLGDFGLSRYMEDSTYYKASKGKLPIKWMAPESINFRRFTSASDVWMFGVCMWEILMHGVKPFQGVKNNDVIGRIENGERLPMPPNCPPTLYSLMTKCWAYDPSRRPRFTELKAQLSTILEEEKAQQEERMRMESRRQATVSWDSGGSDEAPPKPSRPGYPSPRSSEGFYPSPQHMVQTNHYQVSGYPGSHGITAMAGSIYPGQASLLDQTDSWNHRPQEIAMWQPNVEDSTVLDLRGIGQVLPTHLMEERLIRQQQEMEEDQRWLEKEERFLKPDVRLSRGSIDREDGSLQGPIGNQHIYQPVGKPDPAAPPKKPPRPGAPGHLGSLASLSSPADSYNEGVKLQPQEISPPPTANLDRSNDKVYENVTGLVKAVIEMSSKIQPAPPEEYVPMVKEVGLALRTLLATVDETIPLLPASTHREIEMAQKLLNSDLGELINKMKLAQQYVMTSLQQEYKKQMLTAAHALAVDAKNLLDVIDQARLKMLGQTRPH
Chain of Phosphatidylinositol 4,5-bisphosphate 3-kinase catalytic subunit delta isoform (O00329 whole entry, canonical isoform): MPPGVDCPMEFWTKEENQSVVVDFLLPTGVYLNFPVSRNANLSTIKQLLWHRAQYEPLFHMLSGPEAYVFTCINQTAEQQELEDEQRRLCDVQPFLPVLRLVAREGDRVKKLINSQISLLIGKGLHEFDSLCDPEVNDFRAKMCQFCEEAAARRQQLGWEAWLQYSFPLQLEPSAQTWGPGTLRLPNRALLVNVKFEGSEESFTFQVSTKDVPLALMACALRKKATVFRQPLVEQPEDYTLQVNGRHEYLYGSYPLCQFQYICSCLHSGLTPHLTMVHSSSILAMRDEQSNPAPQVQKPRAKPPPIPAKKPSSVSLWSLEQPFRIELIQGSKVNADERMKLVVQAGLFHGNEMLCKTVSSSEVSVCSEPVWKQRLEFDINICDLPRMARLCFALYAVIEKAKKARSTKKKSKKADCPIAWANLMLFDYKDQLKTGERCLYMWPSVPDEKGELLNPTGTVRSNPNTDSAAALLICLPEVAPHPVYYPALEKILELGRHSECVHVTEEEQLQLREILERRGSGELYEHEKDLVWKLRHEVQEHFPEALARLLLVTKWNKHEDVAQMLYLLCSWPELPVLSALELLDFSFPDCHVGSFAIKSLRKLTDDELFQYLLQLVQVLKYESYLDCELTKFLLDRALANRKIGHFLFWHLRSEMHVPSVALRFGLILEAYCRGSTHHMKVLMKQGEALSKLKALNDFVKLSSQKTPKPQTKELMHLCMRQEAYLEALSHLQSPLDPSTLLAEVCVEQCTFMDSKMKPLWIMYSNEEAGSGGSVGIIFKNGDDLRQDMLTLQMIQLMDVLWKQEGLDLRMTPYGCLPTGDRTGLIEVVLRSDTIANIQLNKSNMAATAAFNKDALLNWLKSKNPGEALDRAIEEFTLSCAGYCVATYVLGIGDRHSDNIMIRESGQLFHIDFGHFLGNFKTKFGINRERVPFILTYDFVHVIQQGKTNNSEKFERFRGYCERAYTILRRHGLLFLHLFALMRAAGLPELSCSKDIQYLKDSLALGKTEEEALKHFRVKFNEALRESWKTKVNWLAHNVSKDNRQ

IC50 (BaF3): 0.002 µM
IC50 [1]: > 10 µM
IC50 [4]: 0.3 µM
Cmax [5]: 260 nM
IC50 [7]: > 9 µM
IC50 [8]: > 9 µM
bioavailability [9]: 51%
IC50 [10]: > 10 µM
IC50 (Aurora kinase A): > 10 µM
IC50 [11]: > 10 µM
Cmax (Tumour): 1.63 nmol/g
IC50 (Focal adhesion kinase 1): > 10 µM
Tmax [12]: 1 h
IC50 [13]: > 10 µM
IC50 (Cytochrome P450 2C9): > 10 µM
Vd [14]: 26 L/kg
SMILES: CCN1CCN(c2ccc(Nc3cc(N(C)C(=O)Nc4c(Cl)c(OC)cc(OC)c4Cl)ncn3)cc2)CC1.O=P(O)(O)O [INFIGRATINIB PHOSPHATE]
inhibition (Rattus norvegicus [2]): Active
inhibition (Rattus norvegicus [3]): inactive
IC50 [6]: 0.015 µM
IC50 (VM-CUB-1): > 3 µM
Activity (Mus musculus): 10%
Activity (RT-112): 66%
